Inhibition and Ratio data for two molecules are collected here from ChEMBL document CHEMBL1121748, “Antimycotic imidazoles. 5. Synthesis and antimycotic properties of 1-[[2-aryl-4-(arylalkyl)-1,3-dioxolan-2-yl]methyl]-1H-imidazoles” (1981).

One experiment has as its system Aspergillus fumigatus. The experiment in a line: Antifungal activity against Aspergillus fumigatus. It counts as functional.
In experiment [1] the test system is Staphylococcus haemolyticus. The experiment in a line: Antibacterial against Staphylococcus hemolyticus. Format: functional.
The next experiment concerns Microsporum canis. The experiment in a line: Antifungal activity against Microsporum canis. Format: functional.
Another experiment has as its system Saprolegnia. Briefly: Antifungal activity against Saprolegnia species. It counts as functional.
For another experiment, the system named is Candida albicans. Briefly: Antifungal activity against Candida albicans. It counts as functional.
In the next experiment the test system is Sporothrix schenckii. Briefly: Antifungal activity against Sporothrix schenck ii. It counts as functional.
Experiment [2] deals with Erysipelothrix rhusiopathiae. The experiment in a line: Antibacterial activity against Erysipelothrix insidiosa. Format: functional.
The next experiment deals with Candida tropicalis. The experiment in a line: Antifungal activity against Candida tropicalis. It counts as functional.
Experiment [3] can be described thus: Ratio of animals cured to that of animals infected, tested in vivo for antifungal activity against cutaneous candidosis in guinea pig; 0/2. It counts as functional.
Another experiment relates to Cryptococcus neoformans. The experiment in a line: Antifungal activity against Cryptococcus neoformans. Format: functional.
The nature of experiment [4]: Ratio of animals cured to that of animals […], Tested in vivo for antifungal activity against vaginal candidosis in rat; 2/4. It counts as functional.
Another experiment deals with Trichophyton benhamiae. The experiment in a line: Antifungal activity against Trichophyton mentagrophytes. Format: functional, trychophyton mentagrophytes.
In a further experiment the test system is Phialophora verrucosa. The experiment in a line: Antifungal activity against Phialophora verrucosa. Format: functional.
Another experiment has as its system Mucor. Briefly: Antifungal activity against Mucor species. It counts as functional.
The next experiment deals with Trichophyton rubrum. The experiment in a line: Antifungal activity against Trichophyton rubrum. It counts as functional.
The test system of the next experiment is Streptococcus pyogenes. The experiment in a line: Antibacterial activity against Streptococcus pyogenes. It counts as functional.
A short description of experiment [5]: Ratio of animals cured to that of animals infected, tested in vivo for antifungal activity against vaginal candidosis in rat; 0/2. It counts as functional. The gist of the method:
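Rat experimental vaginal candidosis. Compounds were given orally as a suspension in polyethylene glycol 200 at 10 mg/kg/day for 14 consecutive days.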

The nature of experiment [6]: Ratio of animals cured to that of animals infected, tested in vivo for antifungal activity against cutaneous candidosis in guinea pig; 1/2. Format: functional.

With `COc1ccc(CCC2COC(Cn3ccnc3)(c3ccc(Cl)cc3Cl)O2)cc1` (configuration not stated), the Inhibition with Aspergillus fumigatus was under 1 µg/mL; in [1], 100 µg/mL; in the experiment with Microsporum canis, 1 µg/mL; in the experiment with Saprolegnia it was 100 µg/mL; with Candida albicans, 100 µg/mL; with Sporothrix schenckii it was 10 µg/mL. For the same molecule, the Inhibition in experiment [2] is under 1 µg/mL; in the experiment with Candida tropicalis it was 10 µg/mL; with Cryptococcus neoformans, 1 µg/mL; in the experiment on Trichophyton benhamiae, under 1 µg/mL; in the experiment with Phialophora verrucosa, 100 µg/mL; with Mucor it was 100 µg/mL. Moreover, the Inhibition in the experiment on Trichophyton rubrum and with Streptococcus pyogenes was under 1 µg/mL each time. Further, the Ratio was 0 in experiment [3] and 0.5 in experiment [4].

Regarding `Clc1ccc(C2COC(Cn3ccnc3)(c3ccccc3)O2)cc1` (configuration not stated), the Inhibition is 10 µg/mL in the experiment with Aspergillus fumigatus; 100 µg/mL in experiment [1]; under 1 µg/mL with Microsporum canis; 100 µg/mL in the experiment on Saprolegnia; over 100 µg/mL in the experiment on Candida albicans; 10 µg/mL in the experiment on Sporothrix schenckii. For the same molecule, the Inhibition is 1 µg/mL in experiment [2]; 100 µg/mL with Candida tropicalis; 10 µg/mL in the experiment with Cryptococcus neoformans; under 1 µg/mL with Trichophyton benhamiae; 100 µg/mL in the experiment on Phialophora verrucosa; 100 µg/mL in the experiment on Mucor. The Inhibition with Trichophyton rubrum was under 1 µg/mL; with Streptococcus pyogenes, 1 µg/mL. Further, the Ratio in [5] is given as 0; in experiment [6], 1.
